An excerpt weighted towards active compounds, which were near 2.6% of everything screened.
FN deposition inh: fibronectin deposition inhibition | AH1F fibroblasts, Alexa488-fibronectin deposition fluorescence, overnight | inhibition, % at 12.6 µM | 0.086% of 350,000 active | AID 743247;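 active means mean inhibition across replicates of 30% or more, regardless of how many single replicates reach that level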;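 further: positive control wells lacked labelled fibronectin entirely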
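Assay system: AH1F fibroblast monolayer, labelled fibronectin deposition. Amount: 10000 cells per well. Also added: labelled fibronectin 24 nM. Compound: single-point pinned compound. Incubation: cell attachment 1 h, compound and FN exposure overnight. Detection: fluorescence after three HBSS washes, excitation 485 nm, emission 525 nm. Read-out: inhibition of fibronectin deposition signal.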
Vif imaging: blocks HIV Vif function. HEK293T cells, Vif self-association by quenched fluorescence, imaging, 24 h. inhibition, % at 7.49 µM. 0.35% of 340,000 active; in the data active means inhibition above about 50%, passing the limit was not always enough
Ecoli rRNA inh: inhibitors of bacterial rRNA selective over humanized ribosomes | E. coli WT GFP vs humanized-ribosome RFP mutants, fluorescence, 24 h; stronger effect = lower value; DMSO median 0, no signal -100 | GFP signal change (wild-type ribosome), % (no concentration beside the values) | 1.6% of 350,000 active | AID 720706;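 active means significant combined selectivity score with lowered wild-type GFP, culture density cut under 30%, mutant RFP and density less affected; inactive means any of these conditions unmet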
S100A4 MyoIIA: inhibitors of human S100A4 binding to myosin IIA peptide | P26447 | S100A4/TAMRA-MyoIIA peptide fluorescence polarization | inhibition, % at 10.7 µM | 0.14% of 360,000 active | AID 652163;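 active means mean inhibition of at least 70% across replicates, with every replicate also reaching that level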
Target sequence (P26447 whole entry, looked up): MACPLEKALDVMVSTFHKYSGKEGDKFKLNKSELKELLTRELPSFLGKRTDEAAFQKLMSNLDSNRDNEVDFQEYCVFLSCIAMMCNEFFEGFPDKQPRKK
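Material: human S100A4 monomer with TAMRA-labelled myosin IIA peptide; buffer or medium: HEPES pH 7.2 with CaCl2, KCl, NaCl, DTT, Triton; compound dosing: one concentration per compound; schedule: 5 min incubation before reading; benchmarks: neutral control DMSO, positive control TFP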
HIV Env fusion: HIV envelope-mediated fusion inhibition; inhibition, % at 12.3 µM; HeLa-JRFL Env/CEM21 cell fusion, luciferase; 1.1% of 360,000 active; AID 651610;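 active means mean replicate inhibition score of at least 50 and every replicate individually at or above 50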;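 further: 0% = plate neutral controls and 100% = maraviroc near 300 nM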
miR-122 sensor: blocks miR-122 activity in Huh7 sensor cells; Huh7 miR-122 Renilla luciferase sensor, 48 h; neutral wells = 0, positive control = 100; activation (reporter increase), % at 12.5 µM; 0.3% of 340,000 active;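 active means mean replicate activation score at least 90 and every replicate individually at or above 90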;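 further: higher luciferase means less miR-122 activity so hits act as miR-122 inhibitors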
* hit, by the source's call; · = no result given; ! = not active in a repeat; [ ] = remark or other dose.

SMILES | FN deposition inh | Vif imaging | Ecoli rRNA inh | S100A4 MyoIIA | HIV Env fusion | miR-122 sensor
C[C@@H]1CN([C@@H](C)CO)C(=O)CCCn2cc(nn2)CO[C@@H]1CN(C)C(=O)Nc1ccccc1F | -1.0 | · | 2.1 | · | · | -3.5[16.7 µM]
Cc1ccc(SCc2noc(C(=O)NCC3CCCO3)c2C(=O)O)cc1C (stereo not given) | 8.9 | -0.7 | -23.7* | -0.2 | 8.9 | 3.8
CCc1ccc(OCCNC(=O)c2ccccc2SCc2ccc(F)cc2)cc1 | 19.2 | -1.2 | · | · | 57.6* | -3.4
O=C(NC[C@@H]1CC[C@H]2[C@H](CN2C(=O)C2CCOCC2)O1)c1cccnc1 | · | · | · | 9.1 | -14.5[16.7 µM] | ·
CC(C)c1ccc(NC(=O)C[C@H]2CC[C@H]3[C@@H](COc4ccc(NC(=O)c5ccno5)cc4C(=O)N3C)O2)cc1 | -4.7 | · | -4.4 | 4.2 | 13.5[16.7 µM] | ·
COCC(=O)N[C@H]1C=C[C@H](CC(=O)NCc2ccc(Cl)cc2)O[C@H]1CO | 6.0 | · | 3.2 | 0.1 | 13.9[16.7 µM] | ·
COc1cccc(NC(=O)c2ccc(CN3CCN(c4ccccc4)CC3)cc2)c1 | · | -12.2 | -0.9 | 10.0 | 61.7* | 0.4
CN(C)c1ccc(-c2ccnc3c2CC(C)(C(=O)NCC2CC2)O3)cc1 (stereo not given) | 35.4* | · | 13.9 | -1.6 | 42.6 | -7.2
Nc1ccc(C(O)(C(F)(F)F)C(F)(F)F)cc1 | -10.4 | -3.8 | · | · | 32.1 | -1.2
CCCC(=O)Nc1ccc2c(c1)OC[C@@H](C)N(CCC(F)(F)F)C[C@H](C)[C@H](OC)CN(C)C2=O | -14.5 | · | -4.6 | -0.9 | -17.6[16.7 µM] | 27.4[16.7 µM]
O=C(NCCCCc1ccccc1)c1cccc(NC(=O)C2CCC2)c1 | -2.9 | -7.4 | -31.1 | -2.8 | -13.7 | 6.6
CN(C)S(=O)(=O)c1ccc(NS(=O)(=O)/C=C/c2ccccc2)cc1 | 0.3 | 10.2 | · | · | -23.6 | 165.1*
CN(CC(=O)NCc1ccc(F)cc1)S(=O)(=O)c1ccc(Br)s1 | -1.5 | 2.3 | -21.6* | -1.2 | 6.7 | 0.8
Cc1ccccc1OCC(O)Cn1c(NCc2ccco2)nc2c1c(=O)n(C)c(=O)n2C (stereo not given) | · | 2.7 | -26.1* | 3.6 | · | ·
Cc1ccc(-n2c(CCC(=O)O)ccc2-c2cccs2)cc1 | · | 4.0 | -27.9* | -15.4 | · | 20.4
COc1ccc(NC(=O)Nc2cccc3c2O[C@@H](CN(C)S(=O)(=O)c2ccc(Cl)cc2)[C@@H](C)CN([C@@H](C)CO)C3=O)cc1 | · | · | -4.4 | -2.0 | 14.5[16.7 µM] | 6.8[16.7 µM]
CCOC(=O)c1sc(Nc2ccc(OCC)cc2)nc1C | 5.0 | -0.8 | 3.7 | 8.2 | -8.8 | ·
O=C(C[C@@H]1CC[C@H](NC(=O)c2ccccc2)[C@H](CO)O1)NCc1ccc(Oc2ccccc2)cc1 | 2.5 | · | -5.2 | 0.2 | 21.0[16.7 µM] | ·
CC(=NNc1ccc2ccccc2n1)c1ccccn1 | -7.6 | · | · | -1.8 | 109.6* | ·
CCc1cccc(NC(=S)Nc2cccc3ccccc23)c1 | -7.5 | 1.6 | -24.7* | 1.0 | -31.9 | 14.4
CC(=O)N1[C@@H]2Cn3c(ccc(C4=CCCC4)c3=O)[C@H]1[C@@H](C(=O)NC1CCCC1)[C@@H]2CO | · | · | -0.6 | 1.3 | · | ·
Oc1[nH]c2ccc(Br)cc2c1N=NC(=S)Nc1ccc(F)cc1 | -8.3 | 1.5 | 5.4 | 6.7 | 32.8 | ·
CC(C)(C)c1cc(C(=O)N/N=C/c2ccco2)n[nH]1 | · | 62.1* | · | · | · | -4.9
COc1cccc(C(O)c2ncc(-c3cccc(F)c3)[nH]2)c1 (stereo not given) | -3.1 | · | 2.0 | -6.5 | -28.9 | 113.5*
CNS(=O)(=O)c1cccc(C(=O)Nc2cccnc2)c1 | · | 51.4* | · | · | · | -7.3
SMILES | FN deposition inh | Vif imaging | Ecoli rRNA inh | S100A4 MyoIIA | HIV Env fusion | miR-122 sensor
Nc1ncncc1-c1ccccc1Cl | 2.7 | -0.9 | -4.8 | -7.5 | -13.5 | -1.4
COc1ccc(NS(=O)(=O)c2ccc(N3CCOCC3)c(NC(=O)c3ccc(F)cc3)c2)cc1 | 3.4 | -5.1 | -2.8 | -6.4 | -5.5 | 179.1*
Cc1ccc(S(=O)(=O)Nc2ccc3c(c2)CC(=O)N([C@H](C)CO)C[C@H](C)[C@H](CN(C)C(=O)Nc2c(C)noc2C)O3)cc1 | · | · | 2.5 | 0.1 | · | ·
O=C(O)c1ccc(C=NNC(=O)c2cccc3ccccc23)cc1 | 9.6 | -5.2 | 1.1 | 0.0 | -15.4 | ·
C[C@@H]1CN([C@@H](C)CO)C(=O)c2cccc(NC(=O)c3ccncc3)c2O[C@@H]1CN(C)Cc1ccc(-c2ccccc2)cc1 | 13.1 | 6.5 | -19.1*! | 6.9 | -6.2 | -3.4[16.7 µM]
Oc1ccc(NC(=S)N=Nc2c(O)[nH]c3ccc(Br)cc23)cc1 | 4.2 | -8.2 | -23.3* | 10.8 | 26.4 | 1.8
COc1ccc(NC(=O)CNCc2cccs2)c(OC)c1 | -5.3 | -6.0 | 2.2 | -1.9 | 2.0 | ·
COc1ccc(C(=O)Nc2ccc(N3CCN(Cc4ccccc4)CC3)cc2)cc1 | -7.2 | 4.5 | 1.2 | 5.9 | 9.4 | -0.3
Cc1cc(C)[n+]2[nH]c(N)c(N=Nc3ccccc3)c2n1 | -8.9 | -3.0 | -28.4* | -4.5 | -15.8 | ·
O=C(CCN1CCN(c2ccccc2)CC1)Nc1ccccc1F | · | -1.5 | · | · | -7.7 | -3.5
Cc1c(CCOC(=O)CC23CC4CC(CC(C)(C4)C2)C3)sc[n+]1CC(=O)c1ccccc1 | -13.0 | 3.6 | -62.5 | -9.1 | 68.7* | ·
CC(C)c1ccc(S(=O)(=O)Nc2ccc(-n3cnnn3)cc2)cc1 | -4.8 | -13.4 | -24.9 | -0.7 | 12.5 | 103.2*
COc1ccc(S(=O)(=O)N2CCCCC2)cc1NC(=O)CCCOc1ccc(C)cc1 | -3.6 | -9.6 | 8.3 | -14.0 | 70.5* | -2.2
CCC(C)Oc1cccc(OCCCCN2C(=O)NC(C)(C)C2=O)c1 (stereo not given) | -4.0 | 1.9 | · | · | 0.9 | -3.0
CC(C)C#Cc1ccc2c(c1)O[C@@H](CN(C)C(=O)C1CCCCC1)[C@H](C)CN([C@@H](C)CO)S2(=O)=O | · | · | -6.4 | · | 35.8[16.7 µM] | 18.7[16.7 µM]
O=C(Nc1nc2ccsc2c(=O)s1)c1ccco1 | 0.6 | -1.1 | · | -37.3 | -33.5 | -10.9
COc1ccc(CN(CC(O)COCc2ccccc2)S(=O)(=O)c2ccccc2Br)cc1OC (stereo not given) | -14.0 | 16.2 | -20.8* | 0.1 | -71.3 | ·
O=C(CC1CC1)Nc1ccc2c(c1)[C@H]1C[C@H](CC(=O)NC3CCCCC3)O[C@H](CO)[C@H]1O2 | 2.5 | · | -2.6 | 9.3 | 26.4[16.7 µM] | -3.6[16.7 µM]
CN1N=C(C(=O)N2CCc3c([nH]c4ccccc34)C2c2ccccc2Cl)CCC1=O (stereo not given) | -7.2 | 9.9 | · | -0.4 | -16.6 | -2.0

Screens (PubChem)
